Experimental data: ChEMBL document CHEMBL4177642, “Cyclic perylene diimide: Selective ligand for tetraplex DNA binding over double stranded DNA” (Bioorg Med Chem, 2017)
Activity calls are given as the source filed them. The calls are words filed in the database; no cut-off is given here.

Legend:
Quadruplex DNA [1] = test: Binding affinity to human TA-core of telomeric sequence G-quadruplex DNA assessed as hypochromic shift at 500 nanometer at 5 uM in presence of 100 mM KCl by UV-vis spectrophotometric analysis relative to control; format: nucleic-acid assay
How it was run: (§1)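 Absorption spectra at 25 °C of 5.0 μM ligand in 50 mM Tris-HCl pH 7.4, 0.10 M KCl, titrated with TA-core (0–15.7 μM) or CT-DNA (0–323.4 μM; concentration in base pairs).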

Quadruplex DNA [2] = test: Binding affinity to human TA-core of telomeric sequence G-quadruplex DNA assessed as red shift at 500 nanometer at 5 uM in presence of 100 mM KCl by UV-vis spectrophotometric analysis; format: nucleic-acid assay; how it was run: as §1
Quadruplex DNA [3] = test: Binding affinity to human TA-core of telomeric sequence G-quadruplex DNA assessed as hyperchromic shift at 550 nanometer at 5 uM in presence of 100 mM KCl by UV-vis spectrophotometric analysis relative to control; format: nucleic-acid assay; how it was run: as §1
Calf thymus DNA [4] = test: Binding affinity to calf thymus duplex DNA assessed as hypochromic shift at 500 nanometer at 5 uM in presence of 100 mM KCl by UV-vis spectrophotometric analysis relative to control; format: ADME, nucleic-acid assay, Bos taurus; conditions: cattle; how it was run: as §1
Calf thymus DNA [5] = test: Binding affinity to calf thymus duplex DNA assessed as red shift at 500 nanometer at 5 uM in presence of 100 mM KCl by UV-vis spectrophotometric analysis; format: ADME, nucleic-acid assay, Bos taurus; conditions: cattle; how it was run: as §1
Calf thymus DNA [6] = test: Binding affinity to calf thymus duplex DNA assessed as hyperchromic shift at 550 nanometer at 5 uM in presence of 100 mM KCl by UV-vis spectrophotometric analysis relative to control; format: ADME, nucleic-acid assay, Bos taurus; conditions: cattle; how it was run: as §1
Quadruplex DNA [7] = test: Binding affinity to human TA-core of telomeric sequence G-quadruplex DNA assessed as stabilization of antiparallel G-quadruplex structure by measuring increase in intensities of positive band at 290 nanometer up to 7.5 uM in presence of K+ by CD spectroscopic method; format: nucleic-acid assay
Quadruplex DNA [8] = test: Binding affinity to human TA-core of telomeric sequence G-quadruplex DNA assessed as stabilization of antiparallel G-quadruplex structure by measuring increase in intensities of negative band at 240 nanometer up to 7.5 uM in presence of K+ by CD spectroscopic method; format: nucleic-acid assay
Quadruplex DNA [9] = test: Binding affinity to human TA-core of telomeric sequence G-quadruplex DNA assessed as stabilization of antiparallel structure formation up to 4.5 uM in presence of Na+ by CD spectroscopic method; format: nucleic-acid assay
Quadruplex DNA [10] = test: Binding affinity to human TA-core of telomeric sequence G-quadruplex DNA assessed as stabilization of antiparallel structure formation up to 5 equiv by CD spectroscopic method; format: nucleic-acid assay
Calf thymus DNA [11] = test: Binding affinity to calf thymus duplex DNA assessed as change in the intensities of positive band formation at 250 nm up to 10 uM in presence of K+ by CD spectroscopic method; format: ADME, nucleic-acid assay, Bos taurus; conditions: cattle, 0.25 µM
Calf thymus DNA [12] = test: Binding affinity to calf thymus duplex DNA assessed as change in the intensities of negative band formation at 280 nm up to 10 uM in presence of K+ by CD spectroscopic method; format: ADME, nucleic-acid assay, Bos taurus; conditions: cattle, 0.28 µM
Quadruplex DNA [13] = test: Binding affinity to human TA-core of telomeric sequence G-quadruplex DNA assessed as change in melting temperature at 1.5 uM in presence of K+ by spectrophotometric analysis; format: nucleic-acid assay
How it was run: (§2)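 Melting of 1.5 μM TA-core followed by CD at 288 nm in 50 mM Tris-HCl pH 7.4 with 20 mM KCl or 20 mM NaCl. Run without or with 1.5 μM ligand (1:1 ligand:DNA), heating at 60 °C/h, data every 0.5 °C, 1 cm cell.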

Quadruplex DNA [14] = test: Binding affinity to human TA-core of telomeric sequence G-quadruplex DNA assessed as change in melting temperature at 1.5 uM in presence of Na+ by spectrophotometric analysis; format: nucleic-acid assay; how it was run: as §2
DNA = test: Binding affinity to Escherichia coli pUC19 duplex DNA assessed as unwinding of supercoiled DNA up to 40 uM after 1 hr in presence of human topoisomerase-1 by agarose gel electrophoresis; format: ADME, nucleic-acid assay
How it was run: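 pUC19 plasmid (0.025 μg/μL) preincubated 5 min at 37 °C with human Topo I (0.25 units/μL, 0.01% BSA) in 35 mM Tris-HCl pH 8.0, 72 mM KCl, 5 mM MgCl2, 5 mM DTT, 5 mM spermidine. Ligand then added and incubated 1 h at 37 °C. Stopped with SDS, proteinase K digested, phenol/chloroform extracted, run on 1% agarose, GelStar-stained.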

[15] = Inhibition of telomerase (unknown origin) by TRAP assay; set-up: species or system Homo sapiens
How it was run: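 TRAP with a TRAPeze kit, using positive-control cell lysate (250 cells per reaction). Extension 30 °C 1 h, then 35 PCR cycles. Products run on 12.5% PAGE, GelStar-stained and analyzed per kit.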

Calf thymus DNA [16] = test: Binding affinity to calf thymus duplex DNA assessed as change in the intensities of positive band formation at 250 nm up to 10 uM by CD spectroscopic method; format: ADME, nucleic-acid assay, Bos taurus; conditions: cattle, 0.25 µM
Calf thymus DNA [17] = test: Binding affinity to calf thymus duplex DNA assessed as change in the intensities of positive band formation at 250 nm up to 10 uM in presence of Na+ by CD spectroscopic method; format: ADME, nucleic-acid assay, Bos taurus; conditions: cattle, 0.25 µM
Calf thymus DNA [18] = test: Binding affinity to calf thymus duplex DNA assessed as change in the intensities of negative band formation at 280 nm up to 10 uM in presence of Na+ by CD spectroscopic method; format: ADME, nucleic-acid assay, Bos taurus; conditions: cattle, 0.28 µM
Calf thymus DNA [19] = test: Binding affinity to calf thymus duplex DNA assessed as change in the intensities of negative band formation at 280 nm up to 10 uM by CD spectroscopic method; format: ADME, nucleic-acid assay, Bos taurus; conditions: cattle, 0.28 µM
Quadruplex DNA [20] = test: Binding affinity to human TA-core of telomeric sequence G-quadruplex DNA assessed as change in enthalpy at 100 uM in presence of K+ by isothermal titration calorimetric method; format: nucleic-acid assay
How it was run: (§3)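 ITC at 25 °C: TA-core (10 μM in cell) annealed 95 °C 10 min, cooled 1.0 °C/min to 25 °C, in 50 mM AcOK-AcOH pH 5.5 (K+ lines) or AcONa-AcOH pH 5.5 (Na+ lines). Ligand at 100 μM in same buffer injected repeatedly (1.96 μL each). Solutions degassed 10 min; data fitted to an independent-site model.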

Quadruplex DNA [21] = test: Binding affinity to human TA-core of telomeric sequence G-quadruplex DNA assessed as change in enthalpy at 100 uM in presence of Na+ by isothermal titration calorimetric method; format: nucleic-acid assay; how it was run: as §3
Quadruplex DNA [22] = test: Binding affinity to human TA-core of telomeric sequence G-quadruplex DNA assessed as change in entropy at 100 uM in presence of K+ by isothermal titration calorimetric method; format: nucleic-acid assay; how it was run: as §3
Quadruplex DNA [23] = test: Binding affinity to human TA-core of telomeric sequence G-quadruplex DNA assessed as change in entropy at 100 uM in presence of Na+ by isothermal titration calorimetric method; format: nucleic-acid assay; how it was run: as §3
Quadruplex DNA [24] = test: Binding affinity to human TA-core of telomeric sequence G-quadruplex DNA assessed as isosbestic point at 5 uM in presence of 100 mM KCl by UV-vis spectrophotometric analysis; format: nucleic-acid assay; how it was run: as §1
Calf thymus DNA [25] = test: Binding affinity to calf thymus duplex DNA assessed as isosbestic point at 5 uM by UV-vis spectrophotometric analysis; format: ADME, nucleic-acid assay, Bos taurus; conditions: cattle; how it was run: as §1
[26] = Binding affinity to 27-mer DNA hairpin (unknown origin) at 100 uM in presence of K+ by isothermal titration calorimetric method
[27] = Binding affinity to 27-mer DNA hairpin (unknown origin) at 100 uM in presence of Na+ by isothermal titration calorimetric method
[28] = Selectivity ratio of binding constant for human TA-core of telomeric sequence G-quadruplex DNA to binding conctant for calf thymus duplex DNA
[29] = tested on: double-stranded DNA oligonucleotide dsOligo (synthetic); test: Binding affinity to synthetic duplex DNA oligonucleotide dsOligo assessed as change in melting temperature at 1.5 uM in presence of K+ by spectrophotometric analysis
[30] = tested on: double-stranded DNA oligonucleotide dsOligo (synthetic); test: Binding affinity to synthetic duplex DNA oligonucleotide dsOligo assessed as increase in melting temperature at 3 to 4.5 uM in presence of K+ by spectrophotometric analysis

Q: What does the source list for `O=C1CCCCCC(=O)NCCCN2CCN(CCCN3C(=O)c4ccc5c6ccc7c8c(ccc(c9ccc(c4c59)C3=O)c86)C(=O)N(CCCN3CCN(CCCN1)CC3)C7=O)CC2`?
A: Activity (Quadruplex DNA [1]): 42%; Activity (Quadruplex DNA [2]): 13 nm; Activity (Quadruplex DNA [3]): 55%; Activity (Calf thymus DNA [4]): 50%; Activity (Calf thymus DNA [5]): 8 nm; Activity (Calf thymus DNA [6]): 29%; Activity (Quadruplex DNA [7]): Active; Activity (Quadruplex DNA [8]): Active; Activity (Quadruplex DNA [9]): Active; Activity (Quadruplex DNA [10]): Active; Activity (Calf thymus DNA [11]): Not Active; Activity (Calf thymus DNA [12]): Not Active; ΔTm (Quadruplex DNA [13]): 21 °C; ΔTm (Quadruplex DNA [14]): 14 °C; Activity (DNA): Not Active; IC50 [15]: 240 nM; Activity (Calf thymus DNA [16]): Not Active; Activity (Calf thymus DNA [17]): Not Active; Activity (Calf thymus DNA [18]): Not Active; Activity (Calf thymus DNA [19]): Not Active; deltaH (Quadruplex DNA [20]): -6.71 kcal/mol; deltaH (Quadruplex DNA [21]): -7.14 kcal/mol; -TdeltaS (Quadruplex DNA [22]): -1.56 kcal/mol; -TdeltaS (Quadruplex DNA [23]): -1.7 kcal/mol; Activity (Quadruplex DNA [24]): 510 nm; Activity (Calf thymus DNA [25]): 520 nm; Activity [26]: inactive; Activity [27]: inactive; Selectivity ratio [28]: 900; deltaTm [29]: -1 °C; Activity [30]: Not Active
